SMILES strings stand for the structures.

The target in data set [1] is Bromodomain and WD repeat-containing protein 1 (Homo sapiens, UniProt Q9NSI6). Put plainly: Inhibition of human WDR9 bromodomain 2 (A1310 to E1430 residues) expressed in bacterial expression system by BROMOscan assay.
For data set [2], the target named is T1, Bromodomain and PHD finger-containing protein 3 (Homo sapiens, UniProt Q9ULD4).
T1 sequence (Q9ULD4 whole entry): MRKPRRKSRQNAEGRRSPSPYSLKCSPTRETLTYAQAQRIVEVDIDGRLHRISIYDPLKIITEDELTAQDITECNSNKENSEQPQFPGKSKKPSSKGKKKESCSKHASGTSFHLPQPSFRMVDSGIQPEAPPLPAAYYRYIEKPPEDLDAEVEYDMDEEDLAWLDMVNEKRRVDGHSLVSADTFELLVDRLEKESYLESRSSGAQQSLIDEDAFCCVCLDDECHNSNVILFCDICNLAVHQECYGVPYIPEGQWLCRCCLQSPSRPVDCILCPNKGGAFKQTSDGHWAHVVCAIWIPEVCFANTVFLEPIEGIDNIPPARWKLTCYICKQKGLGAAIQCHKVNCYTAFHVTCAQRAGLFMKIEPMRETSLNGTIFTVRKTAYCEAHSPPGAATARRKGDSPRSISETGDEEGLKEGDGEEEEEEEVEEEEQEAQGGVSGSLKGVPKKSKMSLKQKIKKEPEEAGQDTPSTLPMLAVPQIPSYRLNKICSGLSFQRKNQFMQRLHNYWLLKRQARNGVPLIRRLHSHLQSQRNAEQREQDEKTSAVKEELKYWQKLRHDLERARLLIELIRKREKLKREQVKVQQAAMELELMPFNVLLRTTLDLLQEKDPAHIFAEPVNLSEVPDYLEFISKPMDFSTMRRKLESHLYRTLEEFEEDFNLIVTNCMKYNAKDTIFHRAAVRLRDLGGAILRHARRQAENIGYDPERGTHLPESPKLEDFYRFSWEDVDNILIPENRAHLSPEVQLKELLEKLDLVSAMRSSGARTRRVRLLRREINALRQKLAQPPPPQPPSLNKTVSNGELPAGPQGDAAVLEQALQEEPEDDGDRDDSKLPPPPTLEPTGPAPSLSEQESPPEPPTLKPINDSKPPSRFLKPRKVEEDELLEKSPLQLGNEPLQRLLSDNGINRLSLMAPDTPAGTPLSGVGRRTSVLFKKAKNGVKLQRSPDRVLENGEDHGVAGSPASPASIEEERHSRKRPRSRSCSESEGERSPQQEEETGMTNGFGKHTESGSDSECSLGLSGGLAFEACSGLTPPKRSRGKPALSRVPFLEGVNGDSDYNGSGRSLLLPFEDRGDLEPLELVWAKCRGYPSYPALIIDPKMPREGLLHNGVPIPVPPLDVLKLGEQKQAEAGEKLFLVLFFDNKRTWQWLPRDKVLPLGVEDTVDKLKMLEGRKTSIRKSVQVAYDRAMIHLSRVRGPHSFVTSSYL
Put plainly: Inhibition of human BRPF3 (E588 to G701 residues) expressed in bacterial expression system by BROMOscan assay.

Data set [3] in a line: Half life in mouse at 3 mg/kg, iv. It is filed as ADME, organism-based. The settings on record: in vivo.
For data set [4], the target named is Bromodomain testis-specific protein (Homo sapiens, UniProt Q58F21). Put plainly: Binding affinity to BRDT BD1-BD2 (N21 to P380 residues) (unknown origin) after 1 hr by Alexa-647-conjugated probe based TR-FRET assay. For orientation: In TR-FRET formats the signal depends on donor and acceptor labels being close together.
The target of data set [5] is T2, E3 ubiquitin-protein ligase TRIM33 (Homo sapiens, UniProt Q9UPN9).
T2 sequence (Q9UPN9 whole entry): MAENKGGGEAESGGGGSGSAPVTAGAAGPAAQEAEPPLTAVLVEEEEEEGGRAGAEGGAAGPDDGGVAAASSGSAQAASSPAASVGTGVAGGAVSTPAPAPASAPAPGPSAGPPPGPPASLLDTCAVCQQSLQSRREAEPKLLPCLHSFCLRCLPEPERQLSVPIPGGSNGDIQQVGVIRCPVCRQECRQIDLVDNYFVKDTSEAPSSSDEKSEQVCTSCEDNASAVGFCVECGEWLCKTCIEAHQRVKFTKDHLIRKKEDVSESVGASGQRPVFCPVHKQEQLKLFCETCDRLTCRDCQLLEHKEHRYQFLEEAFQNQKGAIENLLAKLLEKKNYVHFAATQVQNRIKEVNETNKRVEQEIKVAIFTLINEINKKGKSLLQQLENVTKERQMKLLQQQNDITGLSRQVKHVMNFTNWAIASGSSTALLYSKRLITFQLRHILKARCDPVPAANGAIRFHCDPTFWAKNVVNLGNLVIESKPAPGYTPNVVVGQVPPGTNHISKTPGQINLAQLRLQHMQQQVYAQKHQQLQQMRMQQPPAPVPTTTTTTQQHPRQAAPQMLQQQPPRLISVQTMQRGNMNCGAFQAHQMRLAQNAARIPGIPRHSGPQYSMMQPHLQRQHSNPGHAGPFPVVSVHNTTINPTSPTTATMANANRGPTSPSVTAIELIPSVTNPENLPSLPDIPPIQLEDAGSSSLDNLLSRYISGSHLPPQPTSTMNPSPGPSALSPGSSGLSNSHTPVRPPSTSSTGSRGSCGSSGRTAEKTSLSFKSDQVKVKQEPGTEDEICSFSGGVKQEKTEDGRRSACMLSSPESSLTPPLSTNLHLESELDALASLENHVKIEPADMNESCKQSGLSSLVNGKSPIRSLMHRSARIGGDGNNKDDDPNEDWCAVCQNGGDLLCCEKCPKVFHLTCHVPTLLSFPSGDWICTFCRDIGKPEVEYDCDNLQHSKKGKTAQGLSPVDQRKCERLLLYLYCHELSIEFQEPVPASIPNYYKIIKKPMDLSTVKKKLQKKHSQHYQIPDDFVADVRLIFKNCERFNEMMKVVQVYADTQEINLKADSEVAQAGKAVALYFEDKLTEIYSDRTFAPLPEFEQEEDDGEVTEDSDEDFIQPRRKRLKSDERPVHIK
Put plainly: Inhibition of human TRIM33-phd-bromo (D882 to A1087 residues) expressed in bacterial expression system by BROMOscan assay.

The target in another data set is Protein polybromo-1 (Homo sapiens, UniProt Q86U86). Put plainly: Inhibition of human PBRM1 bromodomain 2 (S178 to E291 residues) expressed in bacterial expression system by BROMOscan assay.
A short description of data set [6]: Permeability of the compound. Format: physicochemical. The settings on record: not told; read-out: permeability.
A short description of data set [7]: Oral bioavailability in mouse at 10 mg/kg. The conditions noted are these: in vivo. Format: ADME, organism-based.
For another data set, the system named is MX1. Put plainly: Antiproliferative activity against human MX1 cells incubated over 72 hrs by Cell Titre Glo luminescence assay. Format: functional, cell-based. The conditions noted are these: MX1, 72 h. Summed up: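 Triple-negative breast cancer line MX-1 grown 3 days with compound. Proliferation read with the CellTiter-Glo kit. EC50 is the mean of two measurements.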

The target of data set [8] is Bromodomain-containing protein 3 (Homo sapiens, UniProt Q15059). Put plainly: Binding affinity to BRD3 BD1-BD2 (P24 to P416 residues) (unknown origin) after 1 hr by Alexa-647-conjugated probe based TR-FRET assay.
The subject of the next data set is Plasma. Put plainly: Unbound clearance in mouse plasma at 3 mg/kg, iv. It is filed as ADME, organism-based. The conditions noted are these: in vivo.

Bromodomain and WD repeat-containing protein 1, sequence (Q9NSI6 whole entry, the tested form may be a part): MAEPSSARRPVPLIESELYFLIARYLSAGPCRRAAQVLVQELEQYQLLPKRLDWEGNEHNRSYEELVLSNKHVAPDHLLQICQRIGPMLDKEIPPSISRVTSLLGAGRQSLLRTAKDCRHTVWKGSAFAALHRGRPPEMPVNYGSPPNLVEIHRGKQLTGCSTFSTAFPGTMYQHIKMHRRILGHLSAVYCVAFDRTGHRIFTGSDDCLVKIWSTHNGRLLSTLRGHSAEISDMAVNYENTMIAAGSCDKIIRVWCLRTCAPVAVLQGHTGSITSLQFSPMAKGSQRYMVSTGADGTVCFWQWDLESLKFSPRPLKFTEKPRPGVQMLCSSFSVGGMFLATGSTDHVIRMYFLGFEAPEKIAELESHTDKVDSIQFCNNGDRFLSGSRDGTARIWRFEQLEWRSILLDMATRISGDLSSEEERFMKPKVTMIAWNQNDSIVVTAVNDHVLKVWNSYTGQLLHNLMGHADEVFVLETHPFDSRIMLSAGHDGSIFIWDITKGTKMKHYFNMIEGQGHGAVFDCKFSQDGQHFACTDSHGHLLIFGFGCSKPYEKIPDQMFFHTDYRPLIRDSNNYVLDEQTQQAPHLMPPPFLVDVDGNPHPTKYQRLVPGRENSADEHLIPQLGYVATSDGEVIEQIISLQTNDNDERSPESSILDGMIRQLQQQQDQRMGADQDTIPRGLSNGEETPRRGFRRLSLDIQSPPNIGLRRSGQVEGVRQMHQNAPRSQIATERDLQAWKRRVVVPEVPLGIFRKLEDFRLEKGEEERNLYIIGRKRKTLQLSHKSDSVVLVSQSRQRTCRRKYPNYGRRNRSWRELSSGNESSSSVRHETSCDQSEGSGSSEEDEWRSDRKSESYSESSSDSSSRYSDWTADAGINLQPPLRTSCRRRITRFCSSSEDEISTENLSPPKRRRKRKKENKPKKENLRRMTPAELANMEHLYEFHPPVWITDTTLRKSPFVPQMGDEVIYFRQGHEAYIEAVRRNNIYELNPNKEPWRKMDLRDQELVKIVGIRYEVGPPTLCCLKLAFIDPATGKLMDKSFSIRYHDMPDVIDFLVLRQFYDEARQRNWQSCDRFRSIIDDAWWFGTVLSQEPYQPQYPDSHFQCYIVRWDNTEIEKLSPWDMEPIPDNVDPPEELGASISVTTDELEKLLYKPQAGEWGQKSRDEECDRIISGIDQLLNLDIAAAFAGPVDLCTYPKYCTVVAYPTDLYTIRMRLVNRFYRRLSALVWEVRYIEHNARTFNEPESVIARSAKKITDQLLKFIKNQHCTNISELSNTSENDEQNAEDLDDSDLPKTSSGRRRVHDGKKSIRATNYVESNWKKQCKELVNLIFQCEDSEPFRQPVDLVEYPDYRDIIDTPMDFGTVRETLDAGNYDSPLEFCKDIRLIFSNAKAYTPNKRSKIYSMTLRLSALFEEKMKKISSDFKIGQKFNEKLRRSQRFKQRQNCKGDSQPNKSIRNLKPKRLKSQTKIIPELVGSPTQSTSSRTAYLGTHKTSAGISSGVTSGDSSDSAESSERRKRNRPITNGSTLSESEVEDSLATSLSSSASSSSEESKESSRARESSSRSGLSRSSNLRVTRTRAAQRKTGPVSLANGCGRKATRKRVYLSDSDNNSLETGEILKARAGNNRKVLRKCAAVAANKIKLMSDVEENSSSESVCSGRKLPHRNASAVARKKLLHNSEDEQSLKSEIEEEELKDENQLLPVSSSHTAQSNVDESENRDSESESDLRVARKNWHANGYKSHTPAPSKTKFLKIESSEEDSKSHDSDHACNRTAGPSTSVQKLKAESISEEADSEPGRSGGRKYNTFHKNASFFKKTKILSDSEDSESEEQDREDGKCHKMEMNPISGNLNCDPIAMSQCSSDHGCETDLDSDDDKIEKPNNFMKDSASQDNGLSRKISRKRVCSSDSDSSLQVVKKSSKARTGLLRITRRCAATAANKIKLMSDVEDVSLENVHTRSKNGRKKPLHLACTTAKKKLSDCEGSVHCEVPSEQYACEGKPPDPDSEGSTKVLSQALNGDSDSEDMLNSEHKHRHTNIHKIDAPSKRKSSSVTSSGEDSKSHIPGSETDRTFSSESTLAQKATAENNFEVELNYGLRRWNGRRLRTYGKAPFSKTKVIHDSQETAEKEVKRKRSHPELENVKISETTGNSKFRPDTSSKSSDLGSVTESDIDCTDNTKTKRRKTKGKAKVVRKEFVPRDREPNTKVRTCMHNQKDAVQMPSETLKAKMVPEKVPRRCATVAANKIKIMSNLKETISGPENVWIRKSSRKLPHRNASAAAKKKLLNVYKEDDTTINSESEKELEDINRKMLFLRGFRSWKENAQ
Bromodomain-containing protein 3, sequence (Q15059 whole entry, the tested form may be a part): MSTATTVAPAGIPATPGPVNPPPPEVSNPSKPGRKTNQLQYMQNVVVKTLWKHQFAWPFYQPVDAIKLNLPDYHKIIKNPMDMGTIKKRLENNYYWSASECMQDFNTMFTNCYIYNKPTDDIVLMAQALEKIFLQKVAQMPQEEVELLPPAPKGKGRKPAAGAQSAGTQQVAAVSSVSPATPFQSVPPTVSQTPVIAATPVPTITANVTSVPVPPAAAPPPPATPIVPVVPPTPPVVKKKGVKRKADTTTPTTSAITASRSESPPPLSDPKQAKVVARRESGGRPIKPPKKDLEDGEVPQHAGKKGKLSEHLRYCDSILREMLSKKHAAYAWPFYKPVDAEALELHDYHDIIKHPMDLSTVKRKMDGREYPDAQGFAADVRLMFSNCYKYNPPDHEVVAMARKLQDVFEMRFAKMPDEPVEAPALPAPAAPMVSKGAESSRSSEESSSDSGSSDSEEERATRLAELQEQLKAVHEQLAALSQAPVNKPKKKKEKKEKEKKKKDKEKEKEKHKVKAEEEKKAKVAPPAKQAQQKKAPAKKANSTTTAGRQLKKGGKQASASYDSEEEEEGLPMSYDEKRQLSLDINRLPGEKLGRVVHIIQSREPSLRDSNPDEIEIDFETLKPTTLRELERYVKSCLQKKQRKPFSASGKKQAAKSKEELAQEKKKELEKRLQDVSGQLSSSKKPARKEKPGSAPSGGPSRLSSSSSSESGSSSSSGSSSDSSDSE
Protein polybromo-1, sequence (Q86U86 whole entry, the tested form may be a part): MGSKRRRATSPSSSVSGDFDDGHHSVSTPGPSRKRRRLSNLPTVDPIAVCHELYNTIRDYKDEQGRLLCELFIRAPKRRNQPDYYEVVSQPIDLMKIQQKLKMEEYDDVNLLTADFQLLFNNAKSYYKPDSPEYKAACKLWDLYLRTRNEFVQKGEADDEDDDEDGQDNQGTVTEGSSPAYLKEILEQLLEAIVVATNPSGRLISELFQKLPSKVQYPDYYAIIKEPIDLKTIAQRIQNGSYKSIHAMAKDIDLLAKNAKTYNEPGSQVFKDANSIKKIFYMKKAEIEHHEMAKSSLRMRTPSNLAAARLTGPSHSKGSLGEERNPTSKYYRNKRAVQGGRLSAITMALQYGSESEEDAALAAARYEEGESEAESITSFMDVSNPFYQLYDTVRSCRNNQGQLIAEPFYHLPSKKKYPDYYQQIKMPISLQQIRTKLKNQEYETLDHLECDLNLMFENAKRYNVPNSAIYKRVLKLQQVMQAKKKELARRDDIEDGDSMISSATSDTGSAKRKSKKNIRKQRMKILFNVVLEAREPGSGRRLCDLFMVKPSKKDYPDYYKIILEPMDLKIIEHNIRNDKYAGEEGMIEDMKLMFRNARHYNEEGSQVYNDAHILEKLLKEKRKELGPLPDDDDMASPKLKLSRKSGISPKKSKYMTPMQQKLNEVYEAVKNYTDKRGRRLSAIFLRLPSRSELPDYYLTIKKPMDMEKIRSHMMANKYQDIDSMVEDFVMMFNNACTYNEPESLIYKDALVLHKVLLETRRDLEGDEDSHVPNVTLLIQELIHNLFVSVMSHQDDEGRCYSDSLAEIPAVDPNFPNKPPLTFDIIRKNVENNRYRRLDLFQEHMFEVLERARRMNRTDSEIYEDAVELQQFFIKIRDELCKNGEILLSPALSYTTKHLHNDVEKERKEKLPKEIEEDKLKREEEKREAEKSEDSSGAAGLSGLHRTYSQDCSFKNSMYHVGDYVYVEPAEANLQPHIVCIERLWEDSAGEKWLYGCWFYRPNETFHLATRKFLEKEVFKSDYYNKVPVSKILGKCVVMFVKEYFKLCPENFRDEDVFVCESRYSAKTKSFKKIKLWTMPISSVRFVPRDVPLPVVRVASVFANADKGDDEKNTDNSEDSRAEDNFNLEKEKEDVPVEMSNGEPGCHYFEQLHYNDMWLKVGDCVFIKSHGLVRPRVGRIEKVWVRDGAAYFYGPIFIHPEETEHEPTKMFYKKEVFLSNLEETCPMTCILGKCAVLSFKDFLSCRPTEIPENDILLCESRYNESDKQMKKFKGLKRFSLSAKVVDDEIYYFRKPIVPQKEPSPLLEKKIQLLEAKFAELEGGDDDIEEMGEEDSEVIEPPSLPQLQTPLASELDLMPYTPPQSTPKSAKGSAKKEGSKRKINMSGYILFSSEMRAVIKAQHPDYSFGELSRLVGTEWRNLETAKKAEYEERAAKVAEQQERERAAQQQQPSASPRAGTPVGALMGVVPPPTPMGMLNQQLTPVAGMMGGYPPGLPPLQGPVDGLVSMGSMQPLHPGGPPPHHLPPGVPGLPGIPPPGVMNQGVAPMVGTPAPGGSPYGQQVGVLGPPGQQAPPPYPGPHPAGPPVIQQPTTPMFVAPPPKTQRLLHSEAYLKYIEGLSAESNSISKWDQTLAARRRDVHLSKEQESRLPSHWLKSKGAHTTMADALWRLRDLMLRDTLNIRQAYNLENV

On to `Cc1[nH]c(-c2cc(NS(C)(=O)=O)ccc2Oc2ccccc2)c2c1C(=O)CCC2`, for which the IC50 was 10000 nM in data set [1], greater than 10000 nM in data set [2], greater than 10000 nM in [5] and greater than 10000 nM at Protein polybromo-1. The half-life in [3] was 0.6 h. Also, the inhibitory constant (Ki) in [4] turned out to be 110 nM; in [8], 35 nM. The Papp in data set [6] was 27 ×10⁻⁶ cm/s. In data set [7], this compound showed a bioavailability of 30%. This compound displayed an EC50 in the data set with MX1 of 160 nM. The CL free in the data set on Plasma is 1400 mL/min/kg.
`Cn1cc(-c2cc(S(C)(=O)=O)ccc2Oc2ccc(F)cc2F)c2cc[nH]c(=O)c21`: the 50% inhibitory concentration (IC50) (in data set [1]; in [2]; in data set [5]; against Protein polybromo-1) was greater than 10000 nM each time. Further, the half-life in data set [3] is 2.5 h. The inhibition constant (Ki) in [4] was found to be 490 nM; in data set [8] it was 290 nM. Besides, in data set [6], the Papp was determined as 35 ×10⁻⁶ cm/s. In [7], this compound yielded a bioavailability of 57%. The compound further yielded a 50% effective concentration (EC50) in the data set with MX1 of 110 nM. In addition, the CL free with Plasma is 267 mL/min/kg.
`Cc1[nH]c(-c2cc(S(C)(=O)=O)ccc2Oc2ccc(F)cc2F)c2c1C(=O)NCC2`: the half-maximal inhibitory concentration (IC50) (in data set [1]; in [2]; in data set [5]; against Protein polybromo-1) was greater than 10000 nM each time. In data set [3], this compound gave a half-life of 1.3 h. The inhibition constant (Ki) in [4] worked out at 140 nM; in [8] it was 110 nM. Also, in [6], the Papp came out at 22 ×10⁻⁶ cm/s. Besides, the bioavailability in data set [7] is 32%. Besides, the midpoint of the response in the data set with MX1, the EC50, lay at 900 nM. Moreover, the CL free in the data set on Plasma came out at 233 mL/min/kg.

A word on the IC50: it is the concentration needed to halve the response being measured. High values mean a need for much substance, low ones inhibition by little substance. Broadly, the half-life is how long it takes for the measured level to halve. A high value points to slow loss. As a reminder, the Ki is the equilibrium dissociation constant of an inhibitor or competing ligand from its target. A higher Ki goes with a looser hold on the target. What is called bioavailability is the share of a dose that reaches the circulation, judged against a reference dose that is usually intravenous. Low values mean little systemic uptake, high ones much systemic uptake. By EC50 is commonly meant the concentration giving half of the maximal effect.

For the origin of these results see ChEMBL document CHEMBL4038268, “Methylpyrrole inhibitors of BET bromodomains” (Bioorg Med Chem Lett, 2017).
